# From ChEMBL document CHEMBL2010760, “New insights into the structure-cytotoxicity relationship of spirostan saponins and related glycosides” (Bioorg Med Chem, 2012)
# Calls of active or inactive are those of the source. The rule behind the calls is not given here.
# Columns and labels:
# [1] = tested on: HL-60; assay: Cytotoxicity against human HL60 cells assessed as cell viability after 72 hrs by MTT assay; type: functional, cell-based; conditions: HL-60, 72 h
# How it was run: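 HL-60 myeloid leukemia cells in RPMI 1640 with 10% heat-inactivated FBS, penicillin/streptomycin, 37 °C, 5% CO2. Exponentially growing cells (1 × 10⁴/well) exposed to 0.3–100 µM glycoside (100 mM DMSO stocks) for 72 h. MTT read at 570 nm. Survival taken as percent of control absorbance. IC50 from concentration–response curves fitted per experiment (DeLean equation). Triplicate determinations.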
# [2] = tested on: HL-60; assay: Induction of apoptosis in human HL60 cells assessed as morphological changes at 10 uM after 24 hrs by phase contrast microscopy; type: functional, cell-based
# How it was run: (§1)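 HL-60 cells cultured in RPMI 1640/10% FBS at 37 °C, 5% CO2. Treated with 10 µM glycoside for 24 h. Representative fields examined by inverted phase contrast microscopy for morphology and growth.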
# [3] = tested on: HL-60; assay: Growth inhibition in human HL60 cells at 10 uM after 24 hrs by phase contrast microscopy; type: functional, cell-based; how it was run: as §1
# [4] = tested on: HL-60; assay: Induction of apoptosis in human HL60 cells assessed as condensed chromatin at 10 uM after 24 hrs by Hoechst 33258 staining method; type: functional, cell-based
# How it was run: (§2)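 Nuclear chromatin condensation and fragmentation in HL-60 cells scored by fluorescent microscopy after Hoechst 33258 staining. Treated cells compared with control cells.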
# [5] = tested on: HL-60; assay: Induction of apoptosis in human HL60 cells assessed as fragmented chromatin at 10 uM after 24 hrs by Hoechst 33258 staining method; type: functional, cell-based; how it was run: as §2
# [6] = tested on: HL-60; assay: Induction of apoptosis in human HL60 cells assessed as increase in hypodiploid cells at sub-G1 fraction at 10 uM after 24 hrs by propidium iodide based flow cytometry relative to control; type: functional
# How it was run: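 HL-60 cells incubated with 10 µM glycoside for 24 h, labelled with propidium iodide and analysed by flow cytometry. Hypodiploid (sub-G1) fraction compared with control cells.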
# [7] = tested on: HL-60; assay: Induction of apoptosis in human HL60 cells assessed as caspase 3/7 activation measuring cleavage of tetrapeptide DEVD-pNA at 1 to 10 uM after 24 hrs; type: functional, cell-based
# How it was run: (§3)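 HL-60 cells treated with increasing glycoside concentrations and harvested at 24 h. Lysates assayed colorimetrically with DEVD-pNA (caspase-3/7), IETD-pNA (caspase-8) and LEHD-pNA (caspase-9). Activity expressed as fold increase over control, mean ± SE. Two independent experiments, each in duplicate.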
# [8] = tested on: HL-60; assay: Induction of apoptosis in human HL60 cells assessed as caspase 8 activation measuring cleavage of tetrapeptide IETD-pNA at 1 to 10 uM after 24 hrs; type: functional, cell-based; how it was run: as §3
# [9] = tested on: HL-60; assay: Induction of apoptosis in human HL60 cells assessed as caspase 9 activation measuring cleavage of tetrapeptide LEHD-pNA at 1 to 10 uM after 24 hrs; type: functional, cell-based; how it was run: as §3
SMILES,IC50 [1],also measured
C[C@@H]1CC[C@@]2(OC1)O[C@H]1C[C@H]3[C@@H]4CC(=O)[C@@]5(O)C[C@@H](O[C@@H]6O[C@@H]7CO[C@@H](c8ccccc8)O[C@H]7[C@H](OC(=O)C(C)(C)C)[C@H]6O)CC[C@]5(C)[C@H]4CC[C@]3(C)[C@H]1[C@@H]2C,3.3 µM,
C[C@@H]1CC[C@@]2(OC1)O[C@H]1C[C@H]3[C@@H]4CC[C@H]5C[C@@H](O[C@@H]6O[C@H](CO)[C@@H](O)[C@H](O)[C@H]6O[C@@H]6O[C@@H](C)[C@H](O)[C@@H](O)[C@H]6O)CC[C@]5(C)[C@H]4CC(=O)[C@]3(C)[C@H]1[C@@H]2C,> 100 µM,
C[C@@H]1CC[C@@]2(OC1)O[C@H]1C[C@H]3[C@@H]4CC[C@H]5C[C@@H](O[C@@H]6O[C@@H]7CO[C@@H](c8ccccc8)O[C@H]7[C@H](OC(=O)C(C)(C)C)[C@H]6O)CC[C@]5(C)[C@H]4CC(=O)[C@]3(C)[C@H]1[C@@H]2C,45 µM,
C[C@@H]1CC[C@@]2(OC1)O[C@H]1C[C@H]3[C@@H]4CC[C@H]5C[C@@H](O[C@@H]6O[C@H](COC(=O)C(C)(C)C)[C@@H](O)[C@H](OC(=O)C(C)(C)C)[C@H]6O)CC[C@]5(C)[C@H]4CC(=O)[C@]3(C)[C@H]1[C@@H]2C,12 µM,
C[C@@H]1CC[C@@]2(OC1)O[C@H]1C[C@H]3[C@@H]4CC[C@H]5C[C@@H](O[C@@H]6O[C@H](CO[C@@H]7O[C@@H](C)[C@H](O)[C@@H](O)[C@H]7O)[C@@H](O[C@@H]7O[C@@H](C)[C@H](O)[C@@H](O)[C@H]7O)[C@H](O)[C@H]6O)CC[C@]5(C)[C@H]4CC(=O)[C@]3(C)[C@H]1[C@@H]2C,> 100 µM,
C[C@@H]1CC[C@@]2(OC1)O[C@H]1C[C@H]3[C@@H]4CC[C@H]5C[C@@H](O[C@@H]6O[C@H](CO)[C@@H](O)[C@H](O)[C@H]6O)CC[C@]5(C)[C@H]4CC(=O)[C@]3(C)[C@H]1[C@@H]2C,> 100 µM,
C[C@@H]1CC[C@@]2(OC1)O[C@H]1C[C@H]3[C@@H]4CC[C@H]5C[C@@H](O[C@@H]6O[C@H](CO)[C@@H](O[C@@H]7O[C@@H](C)[C@H](O)[C@@H](O)[C@H]7O)[C@H](O)[C@H]6O[C@@H]6O[C@@H](C)[C@H](O)[C@@H](O)[C@H]6O)CC[C@]5(C)[C@H]4CC(=O)[C@]3(C)[C@H]1[C@@H]2C,4.3 µM,
C[C@@H]1CC[C@@]2(OC1)O[C@H]1C[C@H]3[C@@H]4CC(=O)[C@@]5(O)C[C@@H](O[C@@H]6O[C@H](CO)[C@@H](O[C@@H]7O[C@@H](C)[C@H](O)[C@@H](O)[C@H]7O)[C@H](O)[C@H]6O[C@@H]6O[C@@H](C)[C@H](O)[C@@H](O)[C@H]6O)CC[C@]5(C)[C@H]4CC[C@]3(C)[C@H]1[C@@H]2C,> 100 µM,
C[C@@H]1CC[C@@]2(OC1)O[C@H]1C[C@H]3[C@@H]4CC(=O)[C@@]5(O)C[C@@H](O[C@@H]6O[C@H](CO)[C@@H](O)[C@H](O)[C@H]6O)CC[C@]5(C)[C@H]4CC[C@]3(C)[C@H]1[C@@H]2C,> 100 µM,
C[C@@H]1CC[C@@]2(OC1)O[C@H]1C[C@H]3[C@@H]4CC(=O)[C@@]5(O)C[C@@H](O[C@@H]6O[C@H](CO)[C@@H](O)[C@H](O)[C@H]6O[C@@H]6O[C@@H](C)[C@H](O)[C@@H](O)[C@H]6O)CC[C@]5(C)[C@H]4CC[C@]3(C)[C@H]1[C@@H]2C,86.7 µM,
C[C@@H]1CC[C@@]2(OC1)O[C@H]1C[C@H]3[C@@H]4CC(=O)[C@@]5(O)C[C@@H](O[C@@H]6O[C@H](COC(=O)C(C)(C)C)[C@@H](O)[C@H](OC(=O)C(C)(C)C)[C@H]6O)CC[C@]5(C)[C@H]4CC[C@]3(C)[C@H]1[C@@H]2C,2.1 µM,Activity [2]: Active; growth inhibition (GI) [3]: Active; Activity [4]: Active; Activity [5]: Active; fold change (FC) [6]: 7; Activity [7]: Active; Activity [8]: Active; Activity [9]: Active
C[C@@H]1CC[C@@]2(OC1)O[C@H]1C[C@H]3[C@@H]4CC=C5C[C@@H](O[C@@H]6O[C@H](CO)[C@@H](O[C@@H]7O[C@@H](C)[C@H](O)[C@@H](O)[C@H]7O)[C@H](O)[C@H]6O[C@@H]6O[C@@H](C)[C@H](O)[C@@H](O)[C@H]6O)CC[C@]5(C)[C@H]4CC[C@]3(C)[C@H]1[C@@H]2C [DIOSCIN],3.8 µM,
C[C@@H]1CC[C@@]2(OC1)O[C@H]1C[C@H]3[C@@H]4CC(=O)[C@@]5(O)C[C@@H](O[C@@H]6O[C@H](CO[C@@H]7O[C@@H](C)[C@H](O)[C@@H](O)[C@H]7O)[C@@H](O[C@@H]7O[C@@H](C)[C@H](O)[C@@H](O)[C@H]7O)[C@H](O)[C@H]6O)CC[C@]5(C)[C@H]4CC[C@]3(C)[C@H]1[C@@H]2C,> 100 µM,
